Measured values from different studies.
Each line is one published result; the experiments were not run side by side.
Organism: Plasmodium falciparum
Observed: parasite growth

Compound | technique | strain | time | notes | EC50 [nM]
Cc1noc(-c2cccs2)c1C(=O)NCCc1cccc(Cl)c1 | SYBR Green | 3D7 | – | – | 313
C[C@@H]1C[C@@H]([C@H](O)CC2CC(=O)NC(=O)C2)C(=O)[C@@H](C)C1 | SYBR Green | 3D7 | – | blood stage | 200
CN1CCCN(S(=O)(=O)c2ccc(-c3ccc4ncnc(Nc5ccc(OCc6cccc(F)c6)c(Cl)c5)c4c3)cc2)CC1 | SYBR Green | W2 | – | drug-resistant strain, blood stage | 52
COc1cc2[nH]c(C)c(-c3ccc(Oc4ccc(OC(F)(F)F)cc4)cc3)c(=O)c2cc1Cl | SYBR Green | TM90 | 72 h | drug-resistant strain, blood stage | 1
Cc1cc(NC2Cc3cc(F)c(F)cc3C2)n2nc(C(C)(F)F)nc2n1 | – | K1 | – | drug-resistant strain, blood stage | 49
COc1cc2[nH]c(C)c(-c3ccccc3)c(=O)c2cc1Cl | – | W2 | – | drug-resistant strain, blood stage | 26.2
CCN(CC)CCCC(C)Nc1ccnc2cc(Cl)ccc12 (stereo not drawn) | SYBR Green | D6 | 72 h | blood stage | 9.1
Cc1cc(N[C@H]2CCc3ccc(Cl)cc3C2)n2nc(C(C)(F)F)nc2n1 | – | K1 | – | drug-resistant strain, blood stage | 1.7
COCC(C)n1c(SCC(=O)Nc2cc(C(F)(F)F)ccc2Cl)nc2ccccc2c1=O (stereo not drawn) | SYBR Green | 3D7 | – | – | 356
Fc1cccc(COc2ccc(Nc3ncnc4ccc(-c5cccc(N6CCOCC6)c5)cc34)cc2Cl)c1 | SYBR Green | W2 | – | drug-resistant strain, blood stage | 680
O=C1C(O)=C([C@H]2CC[C@H](c3ccc(Cl)cc3)CC2)C(=O)c2ccccc21 | SYBR Green | D6 | 72 h | blood stage | < 0.25
C[C@H]1[C@@H](O)O[C@@H]2O[C@@]3(C)CC[C@H]4[C@H](C)CC[C@@H]1[C@@]24OO3 | SYBR Green | 3D7 | – | – | 3.56
